The text below walks through data of ChEMBL document CHEMBL1154803, “Tetranortriterpenoids from Chisocheton paniculatus” (J Nat Prod, 2009).

The subject of one experiment is SMMC-7721. Nature of the experiment: Cytotoxicity against human SMMC7721 cells by MTT assay. In kind it is functional, cell-based. A digest of the protocol: (§1)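 MTT assay per a literature method. HeLa (cervical) and SMMC7721 (hepatoma) cells came from the Cell Bank of the Shanghai Institute of Cell Biology. Fluorouracil served as positive control. Three independent replicates were run, and IC50 values were reported.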
On the technique in general: Formazan colour is commonly taken as a measure of viable cells.

Another experiment has as its system HeLa. Nature of the experiment: Cytotoxicity against human HeLa cells by MTT assay. The experiment is classed as functional, cell-based. A digest of the protocol:
as §1

As to `C/C=C(\C)C(=O)O[C@@H]1[C@@H]2OC[C@]3(C)[C@H](OC(C)=O)C[C@H](OC(C)=O)[C@@](C)([C@@H]23)[C@H]2C[C@H](OC)O[C@H]3C[C@@H](C4=CCOC4=O)C(C)=C3[C@]12C` [CHISONIMBOLININ A], the IC50 in the experiment on SMMC-7721 and in the experiment on HeLa was more than 100 µM throughout.

As to `C/C=C(\C)C(=O)O[C@@H]1[C@@H]2OC[C@]3(C)[C@H](OC(C)=O)C[C@H](O)[C@@](C)([C@@H]23)[C@H]2C[C@H](OC)O[C@H]3C[C@@H](C4=CCOC4=O)C(C)=C3[C@]12C` [CHISONIMBOLININ B], the IC50 – broadly, the concentration at which inhibition is half-maximal – with SMMC-7721 was 50 µM; with HeLa, more than 100 µM.

Take `C/C=C(\C)C(=O)O[C@@H]1[C@@H]2OC[C@]3(C)[C@H](OC(=O)/C(C)=C/C)C[C@H](O)[C@@](C)([C@@H]23)[C@H]2C[C@H](OC)O[C@H]3C[C@@H](C4=CCOC4=O)C(C)=C3[C@]12C` [CHISONIMBOLININ C]: the half-inhibitory concentration (IC50) in the experiment with SMMC-7721 came to 50 µM; in the experiment with HeLa, 13 µM.

Take `C/C=C(\C)C(=O)O[C@@H]1[C@@H]2OC[C@]3(C)[C@H](OC(C)=O)C[C@H](O)[C@@](C)([C@@H]23)[C@H]2C[C@H](O)O[C@H]3C[C@@H](C4=CCOC4=O)C(C)=C3[C@]12C` [CHISONIMBOLININ D]: the IC50 in the experiment on SMMC-7721 was determined as 50 µM; in the experiment on HeLa, 32 µM.

`C/C=C(\C)C(=O)O[C@@H]1[C@@H]2OC[C@]3(C)[C@H](OC(C)=O)C[C@H](O)[C@@](C)([C@@H]23)[C@H]2C[C@H](OCC)O[C@H]3C[C@@H](C4=CCOC4=O)C(C)=C3[C@]12C` [CHISONIMBOLININ E]: the 50% inhibitory concentration (IC50) in the experiment on SMMC-7721 and in the experiment with HeLa was more than 100 µM throughout.

Turning to `C/C=C(\C)C(=O)O[C@@H]1[C@@H]2OC[C@]3(C)[C@H](OC(C)=O)C[C@H](O)[C@@](C)([C@@H]23)[C@H]2CCO[C@H]3C[C@@H](C4=CCOC4=O)C(C)=C3[C@]12C` [CHISONIMBOLININ F], the IC50 with SMMC-7721 and with HeLa was more than 100 µM each time.

Consider `C/C=C(\C)C(=O)O[C@@H]1[C@@H]2OC[C@]3(C)[C@H](OC(C)=O)C[C@H](OC(C)=O)[C@@](C)([C@@H]23)[C@H]2CCO[C@H]3C[C@@H](C4=CCOC4=O)C(C)=C3[C@]12C` [CHISONIMBOLININ G], for which the IC50 with SMMC-7721 and in the experiment on HeLa was more than 100 µM throughout.
